# Experimental data of several laboratories.
# Compare with care: the assays were run in different laboratories.
# CYP2B6: Cytochrome P450 2B6 (CYP2B6, Homo sapiens, UniProt P20813)
SMILES,target or system,test,system,conditions,measurement,value
Cc1nc2ccc(Cl)cn2c1C(=O)N1CCN(Cc2cn(-c3ccc(C(F)(F)F)cc3)nn2)CC1,HeLa,"cell growth or viability, resazurin",,,CC50,> 100 µM
C[C@@H]1[C@H](O)[C@@H](C)/C=C/C=C/C=C/C=C/C=C/C=C/C=C/[C@H](O[C@@H]2O[C@H](C)[C@@H](O)[C@H](N)[C@@H]2O)C[C@@H]2O[C@](O)(C[C@@H](O)C[C@@H](O)[C@H](O)CC[C@@H](O)C[C@@H](O)CC(=O)O[C@H]1C)C[C@H](O)[C@H]2C(=O)O,,haemolysis,human,"4 µg/mL, 1 h",haemolysis,93.2%
Fc1ccc(-c2csc(NN=Cc3ccccc3C(F)(F)F)n2)cc1,,haemolysis,human,"100 µM, 30 min, pH 7.4",haemolysis,45.7%
C=CC(=O)N(C)CCOc1c(N)ncnc1-c1cc(F)cc(NC(=O)c2ccc(C3CC3)cc2F)c1C,CYP2B6,"enzyme activity, substrate",,"10 min, pH 7.4",Km,1.3 µM
CCN(CC)CCCC(C)Nc1ccnc2cc(Cl)ccc12 (centres unmarked),,haemolysis,human,"10 mM, 45 min",haemolysis,15.4%
CCc1cc(/C(C)=N/OCc2ccc(C3CCCCC3)c(C(F)(F)F)c2)ccc1CN1CC(C(=O)O)C1,CYP2B6,"enzyme activity, inhibitor","human, liver microsomes","100 µM, 20 min",inhibition,21%
CCOc1ccccc1C=NNc1nc(-c2ccc(F)cc2)cs1,,haemolysis,human,"10 µM, 30 min, pH 7.4",haemolysis,0%
Cc1cc(C)cc(-n2cc(CN3CCN(C(=O)c4c(C)nc5ccc(Cl)cn45)CC3)nn2)c1,HeLa,"cell growth or viability, resazurin",,,CC50,> 100 µM
CCOP(=O)(OCC)[C@@H]1C[C@H](n2cc(-c3ccccc3)nn2)ON1C,HeLa,cell growth or viability,,72 h,CC50,> 250 µM
OC(Cn1cncn1)(Cn1cncn1)c1ccc(F)cc1F,,haemolysis,human,"1 µg/mL, 1 h",haemolysis,3.39%
COc1cccc(-n2cc(CN3CCN(C(=O)c4c(C)nc5ccc(Cl)cn45)CC3)nn2)c1,HeLa,"cell growth or viability, resazurin",,,CC50,> 100 µM
Fc1ccc(-c2csc(NN=Cc3ccc[nH]3)n2)cc1,,haemolysis,human,"50 µM, 30 min, pH 7.4",haemolysis,26.3%
COc1ccc(S(=O)(=O)Nc2cc(OC)c(NC(=O)CCCl)cc2OC)cc1,HeLa,"cell growth or viability, XTT",,72 h,IC50,16 µM
Cc1nc2ccc(Cl)cn2c1C(=O)N1CCN(Cc2cn(-c3cccc(C(F)(F)F)c3)nn2)CC1,HeLa,"cell growth or viability, resazurin",,,CC50,> 100 µM
Fc1ccc(-c2csc(NN=Cc3cccc(C(F)(F)F)c3)n2)cc1,,haemolysis,human,"50 µM, 30 min, pH 7.4",haemolysis,30.7%
Cc1ccn2c(C(=O)N3CCN(CCn4cc(-c5ccc(C(C)(C)C)cc5)nn4)CC3)c(C)nc2c1,HeLa,"cell growth or viability, resazurin",,,CC50,> 100 µM
CCOP(=O)(OCC)[C@@H]1C[C@@H](n2cc(Cn3ccc(=O)[nH]c3=O)nn2)ON1C (racemic),HeLa,cell growth or viability,,72 h,CC50,≥ 250 µM
CCCc1cn(CCN2CCN(C(=O)c3c(C)nc4ccc(Cl)cn34)CC2)nn1,HeLa,"cell growth or viability, resazurin",,,CC50,> 100 µM
CCOP(=O)(OCC)[C@@H]1C[C@@H](n2cc(Cn3cc(C)c(=O)[nH]c3=O)nn2)ON1C (racemic),HEL,cell growth or viability,,72 h,CC50,> 100 µM
Cc1nc2ccc(Cl)cn2c1C(=O)N1CCN(Cc2cn(-c3ccc([N+](=O)[O-])cc3)nn2)CC1,HeLa,"cell growth or viability, resazurin",,,CC50,> 100 µM
CCOP(=O)(OCC)[C@@H]1C[C@H](n2cc(Cn3cnc4c(N)ncnc43)nn2)ON1C (relative stereo),HEL,cell growth or viability,,72 h,CC50,> 100 µM
Cc1ccc(C=NNc2nc(-c3ccc(F)cc3)cs2)o1,,haemolysis,human,"10 µM, 30 min, pH 7.4",haemolysis,1.2%
CCOP(=O)(OCC)[C@@H]1C[C@H](n2cc(Cn3ccc(NC(C)=O)nc3=O)nn2)ON1C (racemic),HeLa,cell growth or viability,,72 h,CC50,> 250 µM
Oc1ccc(Cl)cc1C=NNc1nc(-c2ccc(F)cc2)cs1,,haemolysis,human,"50 µM, 30 min, pH 7.4",haemolysis,21.2%
Cc1ccc(C(=O)N2CCOC[C@H]2Cc2cccc(-n3nccn3)c2)c(-n2nccn2)c1,CYP2B6,"enzyme activity, inhibitor","human, liver microsomes",100 µM,inhibition,44%
Fc1ccc(-c2csc(NN=Cc3ccc(C(F)(F)F)cc3)n2)cc1,,haemolysis,human,"50 µM, 30 min, pH 7.4",haemolysis,25.7%
C[C@H](O)c1cc(C(=O)N[C@@H](C)Cn2ccc(-c3ccc(C#N)c(Cl)c3)n2)n[nH]1,"UDP-glucuronosyltransferase 1A6 (UGT1A6, Homo sapiens, UniProt P19224)","enzyme activity, inhibitor","human, liver microsomes",,IC50,> 100 µM
Cc1ccn2c(C(=O)N3CCN(Cc4cn(-c5ccc([N+](=O)[O-])cc5)nn4)CC3)c(C)nc2c1,HeLa,"cell growth or viability, resazurin",,,CC50,> 100 µM
Fc1ccc(-c2csc(NN=Cc3cccs3)n2)cc1,,haemolysis,human,"50 µM, 30 min, pH 7.4",haemolysis,32.4%
